Hits are enriched below; roughly 3.2% of the tested compounds scored in any of these assays.
Calb biofilm kill: clotrimazole potentiators killing C. albicans biofilm, primary screen, 4-compound mixtures. 0.02% of 120,000 active. inhibition, % at 7.6 µM. AID 1242, 2008. C. albicans biofilm persisters + clotrimazole, fluorescence viability; primary screen in compound mixtures of four per well;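 note: compounds exposed to preformed 24 h biofilms for 48 h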
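Probe or stimulus – Clotrimazole 50 µg/mL co-treatment · System – C. albicans biofilms · Schedule – 24 h biofilm formation, then 48 h compound exposure, 37 °C · Evaluation – percent inhibition of biofilm viability · Technique – 2-h Alamar Blue fluorescence, 535/590 nm excitation/emission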
Mcl1-Bid inh: Mcl-1/Bid binding inhibitors, primary screen, biochemical, TR-FRET, 1536-well; 0.97% of 220,000 active; TR-FRET Mcl-1/Bid-Dy647 peptide binding; AID 1021, 2008; inhibition, % at 21.7 µM;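 active = compounds that cut the binding signal by more than half at the single screening dose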;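 note: His-tagged Mcl-1 with europium anti-His antibody binding Bid BH3 peptide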
Mcl-1 Bim block: inhibitors of Bim peptide binding to Mcl-1, primary screen, biochemical, bead-based flow cytometry, multiplex; Induced myeloid leukemia cell differentiation protein Mcl-1 (Homo sapiens), Q07820; Bim peptide-Mcl-1 binding; inhibition, % at 10 µM; 0.1% of 190,000 active; in the data active = inhibition above about 40%
14-3-3 Bad PPI: inhibitors of 14-3-3 zeta/Bad binding, primary screen, biochemical, TR-FRET, bovine 14-3-3 zeta | TR-FRET 14-3-3zeta/Dy647-pBad peptide displacement, 1 h | 14-3-3 protein zeta/delta (Bos taurus), P63103 | 0.71% of 220,000 active | inhibition, % at 21.7 µM | AID 781, 2007;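 active = inhibition above about 70%, limit read from the data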
Target sequence (P63103 whole entry, looked up): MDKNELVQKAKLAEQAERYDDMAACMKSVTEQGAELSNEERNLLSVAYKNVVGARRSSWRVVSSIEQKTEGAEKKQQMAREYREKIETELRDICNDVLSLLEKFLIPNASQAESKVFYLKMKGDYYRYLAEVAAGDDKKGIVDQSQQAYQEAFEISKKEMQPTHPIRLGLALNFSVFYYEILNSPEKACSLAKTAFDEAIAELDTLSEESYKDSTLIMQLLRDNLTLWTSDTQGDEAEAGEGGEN
Hck Nef HTS: inhibitors of Nef-activated human Hck kinase, primary screen, biochemical, Z-Lyte FRET, 384-well, Hck-YEEI; Recombinant Hck-YEEI plus Nef, Z-Lyte FRET kinase assay; 0.68% of 220,000 active; AID 463187, 2010; inhibition, % at 20 µM;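 active = Hck-Nef kinase inhibition above about 50%, limit read from the data; inactive = inhibition below that limit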
Mcl1 Noxa PPI: Mcl-1/Noxa binding inhibitors, primary screen, biochemical, TR-FRET, 1536-well. inhibition, % at 21.7 µM. 1.5% of 220,000 active. TR-FRET Mcl-1/Noxa peptide binding, 2 h. AID 1022, 2008;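 active = compounds that cut the protein-peptide binding signal by more than 50% relative to plate controls in a single-dose test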;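 note: His-tagged Mcl-1 with rhodamine Noxa BH3 peptide and terbium anti-His antibody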
Each line names hits and unclear results; the compound was inactive in the other large screens; ! = a repeat was not active; [ ] = dose if it differs, or a comment.

CN(C)CCNC(=O)c1cccc(S(=O)(=O)Nc2ccccc2F)c1	none
Cc1ccc(CNC(=O)c2ccc3nc4[nH]c5ccccc5c4nc3c2)cc1	Mcl1-Bid inh 67.7
CCOC(=O)c1cc(C)[nH]c(=S)c1C#N	Mcl1 Noxa PPI 71.7 (no result: Calb biofilm kill)
O=C(CNC(=O)c1ccccc1)NC1(C(=O)NC2CCCCC2)CCCCC1	none
Cc1cc(N2C(=O)C=CC2=O)c([N+](=O)[O-])cc1C	Mcl1-Bid inh 57.0
COC(=O)c1[nH]c2cc(OC)ccc2c1N=CN(C)C	none (no result: Mcl-1 Bim block)
Cc1ccnc(NC(c2cccnc2)c2ccc3cccnc3c2O)c1 (stereo not drawn)	none
Cc1ccccc1Nc1nc(=O)c2cc([N+](=O)[O-])ccc2s1	none
O=C(CNc1cccc([N+](=O)[O-])c1)N/N=C/c1ccc(F)cc1	none
O=C(Cn1c(C(F)(F)F)nc2ccccc21)c1ccc(F)cc1	Mcl1-Bid inh 101 (no result: Calb biofilm kill)
Nc1ccc(O)c(-c2nc3ccccc3s2)c1	Mcl1 Noxa PPI 71.4 (no result: Calb biofilm kill)
Cn1nc([N+](=O)[O-])c(C(C#N)c2ccccn2)c(Cl)c1=O (stereo not drawn)	none
NNC(=O)c1cc(O)c(O)c(O)c1	Mcl1 Noxa PPI 73
NS(=O)(=O)c1ccc(N2N=C(c3ccccc3)CC2c2cccc(F)c2)cc1 (stereo not drawn)	none
COc1ccc2nc(Nc3ccc4c(c3)OCO4)sc2c1	none (no result: Calb biofilm kill)
Cc1ccc2c(c1)C(c1ccccc1)C(=O)O2 (stereo not drawn)	none (no result: Mcl-1 Bim block)
Cc1c(NC(=O)CN2CC(C)OC(C)C2)c(=O)n(-c2ccccc2)n1C (stereo not drawn)	14-3-3 Bad PPI 86 (no result: Calb biofilm kill)
Oc1ccc(N=Cc2ccc(O)c(O)c2)cc1	14-3-3 Bad PPI 85.9[fluorescence artefact?], Mcl1 Noxa PPI 66.7 (no result: Calb biofilm kill)
COc1ccc(NC(=O)OC(C)C)cc1	none (no result: Calb biofilm kill)
CCOC(=O)c1c(CSc2nc(C)cc(C)c2C#N)n(C)c2cc(Br)c(OC(C)=O)cc12	none
N#CCC(=O)N/N=C/c1cc([N+](=O)[O-])ccc1N1CCOCC1	none
CCN(CC(=O)Nc1cc(Cl)ccc1OC)CC(=O)NC1CCS(=O)(=O)C1 (stereo not drawn)	14-3-3 Bad PPI 74 (no result: Mcl-1 Bim block)
CCN1C(=O)c2cccc3c(NC(=O)C4CCCCC4)ccc1c23	Mcl1-Bid inh 83 (no result: Calb biofilm kill)
Cc1ccc(NC(=O)c2cc(-n3cnnc3)ccc2Cl)cc1	none
COc1cc(NC(=O)c2cc3c(C)nc4ccccc4c3o2)cc(OC)c1OC	Mcl1 Noxa PPI 56 (no result: Calb biofilm kill)
COc1ccc(S(=O)(=O)N=C2C=C(C)C(=O)C(C)=C2)cc1	14-3-3 Bad PPI 71.6 (no result: Calb biofilm kill)
Cc1ccc(N2NC(=O)/C(=C/c3ccc(-c4ccc(Cl)c(C(=O)O)c4)o3)C2=O)cc1	none
COc1cc(C2CC(c3cccnc3)=NN2c2ccc(F)cc2)cc(OC)c1OC (stereo not drawn)	none
Clc1ccc(SCCn2ccnc2)cc1	Mcl1-Bid inh 67.5 (no result: Calb biofilm kill)
CCc1ccc2c(CN(CC)Cc3nc4ccccc4c(=O)[nH]3)cc(=O)oc2c1	Mcl1-Bid inh 89.6 (no result: Calb biofilm kill)
CCN1/C(=C/c2cc[n+](C)cc2)C=Cc2cc(C)ccc21	Mcl1 Noxa PPI 56.0
COc1ccc(CN2CCN(C(=O)c3ccco3)CC2)cc1OCc1ccccc1	14-3-3 Bad PPI 84 (no result: Calb biofilm kill)
COc1ccc(NC(=O)CSc2ccccn2)cc1OC	14-3-3 Bad PPI 72.0 (no result: Calb biofilm kill)
CCN(CC)CCOC(=O)c1ccc(Cl)cc1Cl	none
Cc1cc(NS(=O)(=O)c2ccc(NC(=O)Cc3cccs3)cc2)no1	none (no result: Calb biofilm kill)
OCCN1CCN(CC(O)COc2ccc3ccccc3c2)CC1 (stereo not drawn)	none (no result: Calb biofilm kill)
CN(C)c1ccc(NC(=O)Nc2ccc3snnc3c2)cc1	Mcl1 Noxa PPI 92.6 (no result: Calb biofilm kill)

Screening data from PubChem BioAssay.
